The source made the active and inactive calls. No cut-off for these calls is given here.
How the values were obtained:
[1] = biological target: T1, Angiotensin-converting enzyme (Oryctolagus cuniculus, UniProt P12822); experiment: Tested for 50% inhibition of Angiotensin converting enzyme(ACE) obtained from rabbit lung (in vitro)
T1 sequence (P12822 whole entry): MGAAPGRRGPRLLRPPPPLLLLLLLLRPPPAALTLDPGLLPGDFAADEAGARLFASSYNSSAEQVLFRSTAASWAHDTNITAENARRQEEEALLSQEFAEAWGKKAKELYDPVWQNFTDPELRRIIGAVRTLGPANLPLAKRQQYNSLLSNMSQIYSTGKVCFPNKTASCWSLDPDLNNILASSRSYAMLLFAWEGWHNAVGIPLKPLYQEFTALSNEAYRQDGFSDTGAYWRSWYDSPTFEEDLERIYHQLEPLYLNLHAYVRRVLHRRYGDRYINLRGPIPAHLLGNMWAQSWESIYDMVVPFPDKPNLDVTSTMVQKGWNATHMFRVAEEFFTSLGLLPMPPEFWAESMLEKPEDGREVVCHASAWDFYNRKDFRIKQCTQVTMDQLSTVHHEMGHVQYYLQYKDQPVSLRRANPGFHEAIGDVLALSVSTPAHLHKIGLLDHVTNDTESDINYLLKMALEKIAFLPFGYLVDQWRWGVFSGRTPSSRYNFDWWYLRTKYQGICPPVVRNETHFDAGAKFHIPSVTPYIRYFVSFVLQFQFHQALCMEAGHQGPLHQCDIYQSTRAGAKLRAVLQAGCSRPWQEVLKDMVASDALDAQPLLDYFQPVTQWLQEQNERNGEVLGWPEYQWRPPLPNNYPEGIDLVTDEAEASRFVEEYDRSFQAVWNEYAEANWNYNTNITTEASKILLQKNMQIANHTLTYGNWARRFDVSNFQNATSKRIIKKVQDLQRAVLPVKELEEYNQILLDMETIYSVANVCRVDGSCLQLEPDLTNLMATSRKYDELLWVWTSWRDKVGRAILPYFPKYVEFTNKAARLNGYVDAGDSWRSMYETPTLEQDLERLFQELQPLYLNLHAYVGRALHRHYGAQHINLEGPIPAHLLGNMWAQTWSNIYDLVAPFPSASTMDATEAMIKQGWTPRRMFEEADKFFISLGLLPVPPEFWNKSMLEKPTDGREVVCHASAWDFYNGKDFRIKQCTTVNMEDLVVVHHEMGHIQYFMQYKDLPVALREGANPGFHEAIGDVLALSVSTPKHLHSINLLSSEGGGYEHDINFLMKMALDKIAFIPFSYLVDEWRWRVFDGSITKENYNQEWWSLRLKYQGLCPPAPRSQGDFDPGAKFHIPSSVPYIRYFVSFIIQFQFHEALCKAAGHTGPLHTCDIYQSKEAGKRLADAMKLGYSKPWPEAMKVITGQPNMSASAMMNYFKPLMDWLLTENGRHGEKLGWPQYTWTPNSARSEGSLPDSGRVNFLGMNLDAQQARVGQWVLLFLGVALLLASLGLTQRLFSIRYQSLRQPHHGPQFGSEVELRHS
Outline: (§1)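 ACE was partially purified from rabbit lung and incubated with the synthetic substrate Hip-His-Leu. The hippuric acid product was measured spectrophotometrically. IC50 was read graphically from a range of inhibitor concentrations within the assay's linear range. Each determination was done in duplicate and repeated once.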

Thromboxane-A synthase [2] = biological target: T2, Thromboxane-A synthase (Homo sapiens, UniProt P24557); experiment: Tested for 50% inhibition of thromboxane synthase (TxS) in human platelets (in vitro)
T2 sequence (P24557 whole entry): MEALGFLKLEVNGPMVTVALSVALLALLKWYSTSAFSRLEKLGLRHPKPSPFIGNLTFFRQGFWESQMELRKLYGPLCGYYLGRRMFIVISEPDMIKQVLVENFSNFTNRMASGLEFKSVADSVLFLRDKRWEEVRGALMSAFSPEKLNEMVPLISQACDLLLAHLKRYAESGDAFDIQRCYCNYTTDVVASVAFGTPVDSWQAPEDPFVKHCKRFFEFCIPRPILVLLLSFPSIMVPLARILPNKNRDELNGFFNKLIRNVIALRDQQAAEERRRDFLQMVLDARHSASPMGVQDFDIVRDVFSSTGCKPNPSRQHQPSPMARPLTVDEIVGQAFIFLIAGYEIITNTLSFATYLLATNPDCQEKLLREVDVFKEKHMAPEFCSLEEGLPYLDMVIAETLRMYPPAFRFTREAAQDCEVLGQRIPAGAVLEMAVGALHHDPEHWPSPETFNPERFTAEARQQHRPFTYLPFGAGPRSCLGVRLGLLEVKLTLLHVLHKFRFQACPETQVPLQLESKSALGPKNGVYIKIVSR
Outline: (§2)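 IC50 was obtained graphically from a range of compound concentrations within the linear range of the assay. Determinations were made in duplicate and repeated once.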

[3] = biological target: T1, Angiotensin-converting enzyme; experiment: Tested for 50% inhibition of Angiotensin converting enzyme(ACE) obtained from rabbit lung (in vitro); Not active; outline: as §1
Rattus norvegicus [4] = experiment: Tested for percent inhibition of maximum angiotensin I (AI) pressor response in rats on oral administration of 300 mg/kg after 0.5 hr; assay type: functional
Outline: (§3)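 Conscious catheterized SHR were prepared as for blood pressure recording. At set times after dosing, angiotensin I was injected intraarterially in 0.5 mL. The rise in arterial pressure was recorded and expressed as percent inhibition of the angiotensin I pressor response.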

Rattus norvegicus [5] = experiment: Antihypertensive activity was measured in spontaneously hypertensive rat (SHR) by measuring the blood pressure on interarterial administration at dose of 1 mg/kg; Not significant; assay type: functional, organism-based; parameters: dose 1 mg/kg; conditions: Artery
Outline: (§4)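 Conscious, fully ambulatory SHR (250–280 g) were fitted with an arterial catheter led through an infusion swivel inside a protective spring. After 24 h recovery from surgery, rats were housed singly. Mean arterial pressure was recorded continuously after dosing over a 6-h period, with later readings up to 24 h. Rats had chow and tap water freely under a 12-h light cycle.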

Rattus norvegicus [6] = experiment: Antihypertensive activity was measured in spontaneously hypertensive rat (SHR) by measuring the blood pressure after 24 hours on interarterial administration at dose of 1 mg/kg; Not significant; assay type: functional, organism-based; parameters: dose 1 mg/kg; conditions: Artery; outline: as §4
Rattus norvegicus [7] = experiment: Tested for percent inhibition of maximum angiotensin I (AI) pressor response in rats on oral administration of 300 mg/kg after 2 hr; assay type: functional; outline: as §3
Rattus norvegicus [8] = experiment: Antihypertensive activity was measured in spontaneously hypertensive rat (SHR) by measuring the maximum blood pressure when administered orally at dose of 5 mg/kg after 3 h; assay type: functional; conditions: route oral; outline: as §4
Rattus norvegicus [9] = experiment: Antihypertensive activity was measured in spontaneously hypertensive rat (SHR) by measuring the blood pressure after 24 hours when administered orally at dose of 5 mg/kg; assay type: functional; conditions: route oral
Outline: (§5)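 Conscious, unrestrained, fully ambulatory SHR (250–280 g) fed normal pellet chow with free access to tap water, on a 12-h light cycle. Oral dosing used a vehicle at 1 mL/kg po. The read-out was the change in mean arterial pressure from control.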

Thromboxane-A synthase [10] = biological target: T2, Thromboxane-A synthase; experiment: Tested for 50% inhibition of thromboxane synthase (TxS) in human platelets (in vitro); Not active; outline: as §2
Rattus norvegicus [11] = experiment: Tested for percent inhibition of maximum angiotensin I (AI) pressor response in rats on oral administration of 300 mg/kg after 5 hr; assay type: functional; outline: as §3
Rattus norvegicus [12] = experiment: Antihypertensive activity was measured in spontaneously hypertensive rat (SHR) by measuring the maximum blood pressure when administered orally at dose of 10 mg/kg after 6 h; assay type: functional; conditions: route oral; outline: as §4
Rattus norvegicus [13] = experiment: Antihypertensive activity was measured in spontaneously hypertensive rat (SHR) by measuring the blood pressure after 24 hours when administered orally at dose of 10 mg/kg; assay type: functional; conditions: route oral; outline: as §4
Rattus norvegicus [14] = experiment: Antihypertensive activity was measured in spontaneously hypertensive rat (SHR) by measuring the maximum blood pressure when administered orally at dose of 10 mg/kg after 4 hr; assay type: functional; conditions: route oral; outline: as §4
Rattus norvegicus [15] = experiment: Antihypertensive activity was measured in spontaneously hypertensive rat (SHR) by measuring the blood pressure on interarterial administration at dose of 1 mg/kg after 5 h; assay type: functional, Artery; outline: as §4
Rattus norvegicus [16] = experiment: Antihypertensive activity was measured in spontaneously hypertensive rat (SHR) by measuring the maximum blood pressure when administered orally at dose of 10 mg/kg after 5 h; assay type: functional; conditions: route oral; outline: as §4
Rattus norvegicus [17] = experiment: Tested for percent inhibition of maximum angiotensin I (AI) pressor response in rats on oral administration of 300 mg/kg after 4 hr; assay type: functional; outline: as §3
Rattus norvegicus [18] = experiment: Antihypertensive activity was measured in spontaneously hypertensive rat (SHR) by measuring the maximum blood pressure when administered orally at dose of 30 mg/kg after 4 h; assay type: functional; conditions: route oral; outline: as §4
Rattus norvegicus [19] = organism: Rattus norvegicus; conditions: 30 mg/kg
Rattus norvegicus [20] = experiment: Tested for percent inhibition of maximum angiotensin I (AI) pressor response in rats on oral administration of 300 mg/kg after 6 hr; assay type: functional; outline: as §3
Rattus norvegicus [21] = experiment: Antihypertensive activity was measured in spontaneously hypertensive rat (SHR) by measuring the maximum blood pressure when administered orally at dose of 30 mg/kg after 6 h; assay type: functional; conditions: route oral; outline: as §4
Rattus norvegicus [22] = experiment: Antihypertensive activity was measured in spontaneously hypertensive rat (SHR) by measuring the blood pressure after 24 hours when administered orally at dose of 30 mg/kg; assay type: functional; conditions: route oral; outline: as §5

Cc1c(-c2cccnc2)n(CCCCCCCC(=O)O[C@@H]2C[C@H](N[C@@H](CCc3ccccc3)C(=O)O)C(=O)N(CC(=O)O)c3ccccc32)c2ccccc12
IC50 [1]: 90 nM | IC50 (Thromboxane-A synthase [2]): 20 nM

Cc1c(-c2cccnc2)n(CCCCCCCC(=O)O)c2ccccc12
IC50 [3]: Not Active

O=C(O)C(CCCCc1cccc2cncn12)CCC(=O)N1c2ccccc2C[C@H]1C(=O)O (some centres undefined)
IC50 [1]: 20 nM

Cn1c(-c2cccnc2)c(CCCCCC(=O)O)c2cc(Cl)ccc21
IC50 [3]: Not Active

Cc1c(-c2cccnc2)n(CCCCC(=O)O)c2ccccc12
IC50 [3]: Not Active

Cn1c(-c2cccnc2)c(CCCCCC(=O)NCCCC[C@H](N[C@@H]2CCc3ccccc3N(CC(=O)O)C2=O)C(=O)O)c2cc(Cl)ccc21
IC50 [1]: 6 nM | inhibition in vivo at 300 mg/kg (Rattus norvegicus [4]): 81% | Max delta BP (Rattus norvegicus [5]): inactive | Delta blood pressure (Rattus norvegicus [6]): inactive | IC50 (Thromboxane-A synthase [2]): 4 nM

CCOC(=O)C(CCc1ccccc1)NC(C)C(=O)N1CCC[C@H]1C(=O)O (single isomer, unassigned)
inhibition in vivo at 300 mg/kg (Rattus norvegicus [7]): 100% | Max delta BP (Rattus norvegicus [8]): -28 mmHg | Delta blood pressure (Rattus norvegicus [9]): -17 mmHg | IC50 (Thromboxane-A synthase [10]): Not Active

CCOC(=O)[C@H](CCc1ccccc1)N[C@H]1CCc2ccccc2N(CC(=O)O)C1=O [BENAZEPRIL]
IC50 [1]: 2 nM | IC50 (Thromboxane-A synthase [10]): Not Active

Cn1c(-c2cccnc2)c(CCCCCC(=O)NCCNCCCC[C@H](N[C@H]2CCc3ccccc3N(CC(=O)[O-])C2=O)C(=O)[O-])c2cc(Cl)ccc21.[K+].[K+]
IC50 [1]: 4 nM | inhibition in vivo at 300 mg/kg (Rattus norvegicus [11]): 39% | Max delta BP (Rattus norvegicus [12]): -38 mmHg | Delta blood pressure (Rattus norvegicus [13]): -23 mmHg | IC50 (Thromboxane-A synthase [2]): 10 nM

O=C([O-])CN1C(=O)C(OP(=O)([O-])CCCCc2ccccc2)CCc2ccccc21.[Na+].[Na+] (centres undefined)
IC50 [1]: 20 nM | IC50 (Thromboxane-A synthase [10]): Not Active

O=C(O)CN1C(=O)[C@@H](N[C@@H](CCc2ccccc2)C(=O)O)C[C@@H](O)c2ccccc21
IC50 [1]: 8 nM | IC50 (Thromboxane-A synthase [10]): Not Active

NCCCC[C@H](N[C@@H]1CCc2ccccc2N(CC(=O)O)C1=O)C(=O)O
IC50 [1]: 7 nM | inhibition in vivo at 300 mg/kg (Rattus norvegicus [7]): 70% | Max delta BP (Rattus norvegicus [14]): -30 mmHg | Delta blood pressure (Rattus norvegicus [13]): -18 mmHg

Cn1c(-c2cccnc2)c(CCCCCC(=O)N(CCO)CCCC[C@H](N[C@H]2CCc3ccccc3N(CC(=O)O)C2=O)C(=O)O)c2cc(Cl)ccc21
IC50 [1]: 10 nM | inhibition in vivo at 300 mg/kg (Rattus norvegicus [4]): 76% | inhibition in vivo at 300 mg/kg (Rattus norvegicus [11]): 30% | Max delta BP (Rattus norvegicus [15]): -23 mmHg | Max delta BP (Rattus norvegicus [16]): -42 mmHg | Delta blood pressure (Rattus norvegicus [6]): inactive | Delta blood pressure (Rattus norvegicus [13]): -30 mmHg

Cc1c(-c2cccnc2)n(CCCCP(=O)(O)O)c2ccccc12
IC50 [3]: Not Active | IC50 (Thromboxane-A synthase [2]): 100 nM

Cc1c(-c2cccnc2)n(CCCCP(=O)(O)OC2CCc3ccccc3N(CC(=O)O)C2=O)c2ccccc12 (centres undefined)
IC50 [1]: 30 nM | IC50 (Thromboxane-A synthase [2]): 20 nM

O=C(O)CN1C(=O)[C@@H](N[C@@H](CCCCNCCO)C(=O)O)CCc2ccccc21
IC50 [1]: 7 nM | inhibition in vivo at 300 mg/kg (Rattus norvegicus [17]): 84% | Max delta BP (Rattus norvegicus [18]): -28 mmHg | IC50 (Thromboxane-A synthase [10]): Not Active | Delta blood pressure (Rattus norvegicus [19]): inactive

CCOP(=O)(O)CCCCn1c(-c2cccnc2)c(C)c2ccccc21.Cl
IC50 [3]: Not Active | IC50 (Thromboxane-A synthase [2]): 9 nM

CNCCN(CCCC[C@H](N[C@H]1CCc2ccccc2N(CC(=O)[O-])C1=O)C(=O)[O-])C(=O)CCCCCc1c(-c2cccnc2)n(C)c2ccc(Cl)cc12.[Na+].[Na+]
IC50 [1]: 10 nM | inhibition in vivo at 300 mg/kg (Rattus norvegicus [20]): 71% | Max delta BP (Rattus norvegicus [21]): -39 mmHg | Delta blood pressure (Rattus norvegicus [22]): -20 mmHg | IC50 (Thromboxane-A synthase [2]): 18 nM

CC(=O)O[C@@H]1C[C@H](N[C@@H](CCc2ccccc2)C(=O)O)C(=O)N(CC(=O)O)c2ccccc21
IC50 [1]: 6 nM

— ChEMBL document CHEMBL1127543, “Dual angiotensin converting enzyme/thromboxane synthase inhibitors” (J Med Chem, 1994)
